According to ChEMBL document CHEMBL1221292, “Design, synthesis, and evaluation of quinazoline T cell proliferation inhibitors” (Bioorg Med Chem, 2010):
Active and inactive are the calls of the source. No cut-off for these calls is given here.

Tests used:
Jurkat [1] = assay: Antiproliferative activity against human Jurkat cells after 72 hrs by BrdU incorporation assay; type: functional, cell-based
Summary of the method: (§1)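 Cells grown in RPMI at 37 °C, 5% CO2, then serum-starved 12 h. PBMC stimulated with ConA 10 µg/mL; Jurkat need no stimulation. 1 × 10^5 cells cultured 3 days with or without inhibitor, duplicate wells. Labelled with 10 µM BrdU, DNA denatured, anti-BrdU-POD added, colorimetric TMB read-out; IC50 derived.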

PBMC [2] = assay: Antiproliferative activity against ConA-stimulated human PBMC after 72 hrs by BrdU incorporation assay; type: functional, cell-based; summary of the method: as §1
Jurkat [3] = assay: Inhibition of TCR-mediated Zap70 phosphorylation in human Jurkat cells after 16 hrs by Western blotting; type: cell-based
Summary of the method: (§2)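 Jurkat treated 16 h with inhibitor, then stimulated 1 min at 37 °C with C305 (1:500) or mock PBS. Cells lysed at 2 × 10^7 cells/mL in NP-40 buffer with phosphatase and protease inhibitors. SLP-76 immunoprecipitated; pTyr detected by Western blot with 4G-10. For ZAP-70 activity, ZAP-70 IP was incubated with recombinant His-SLP-76 and 5 µM ATP for 15 min at 30 °C, then blotted for pTyr.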

A-375 [4] = assay: Antiproliferative activity against FCS-stimulated human A375 cells after 72 hrs by BrdU incorporation assay; type: functional, cell-based; conditions: A-375, 72 h
Summary of the method: (§3)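 Non-hematopoietic lines grown in DMEM, serum-starved 12 h, then stimulated: 10% FCS (HEK293, A375), PDGF 30 ng/mL (NIH 3T3), EGF 30 ng/mL (MDA-MB-231). 1 × 10^5 cells cultured 3 days over increasing inhibitor concentrations, duplicate wells. Proliferation by 10 µM BrdU labelling with colorimetric anti-BrdU-POD ELISA (TMB).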

Jurkat [5] = assay: Inhibition of TCR-mediated SLP76 phosphorylation in human Jurkat cells after 16 hrs by Western blotting; type: cell-based; summary of the method: as §2
PC-3 [6] = assay: Antiproliferative activity against non-stimulated human PC3 after 72 hrs by BrdU incorporation assay; type: functional, cell-based; conditions: PC-3, 72 h
PBMC [7] = assay: Cell cycle arrest in human PBMC assessed as accumulation at G2 phase by flow cytometry; type: functional
Summary of the method: (§4)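 PBMC treated with inhibitor 12 and 24 h, then pelleted, PBS-washed and fixed in cold 70% ethanol for at least 12 h. RNase A added for 30 min in the dark, then propidium iodide; DNA content analysed by FACS for G2 and sub-G1 fractions.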

Jurkat [8] = assay: Inhibition of anti-TCR-stimulated IL2 production in human Jurkat cells […] by ELISA; type: functional, cell-based
Summary of the method: (§5)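 Jurkat or PBMC treated 12 h with 1 µM, 0.5 µM or no inhibitor. 1 × 10^6 cells were then stimulated 12 h with plate-bound anti-TCR C305 (1:500) alone, or with anti-CD28 (1:100) and/or PMA (50 ng/ml); ionomycin 1 µM was also used. Cells spun out at 130g. Supernatant IL-2 measured by ELISA, absorbance 450 nm.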

Jurkat [9] = assay: Antiproliferative activity against ConA-stimulated human Jurkat after 72 hrs by BrdU incorporation assay; type: functional, cell-based
NIH3T3 [10] = assay: Antiproliferative activity against non-stimulated mouse NIH/3T3 cells after 72 hrs by BrdU incorporation assay; type: functional, cell-based; conditions: NIH3T3, 72 h
PBMC [11] = assay: Inhibition of anti-TCR/PMA-stimulated IL2 production in human PBMC cells […] after 12 hrs by ELISA; type: functional, cell-based; summary of the method: as §5
PBMC [12] = assay: Cell cycle arrest in human PBMC assessed as accumulation at subG1 phase by flow cytometry; type: functional; summary of the method: as §4
A-375 [13] = assay: Antiproliferative activity against non-stimulated human A375 cells after 72 hrs by BrdU incorporation assay; type: functional, cell-based; conditions: A-375, 72 h
Splenocyte [14] = assay: Inhibition of irradiated BALB/c mouse splenocyte-stimulated IL2 secretion in 2C mouse splenocyte at 1 uM after 24 hrs by mixed lymphocyte reaction; type: functional, cell-based
Summary of the method: (§6)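 MLR: splenocytes from 2c mice stimulated by irradiated BALB/c splenocytes in the presence of compound at the specified concentrations, 96-well cultures up to 72 h. Supernatants collected at 24, 48 and 72 h; IL-2 measured by ELISA at 450 nm.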

[15] = Antiproliferative activity against stimulated human keratinocytes after 72 hrs by BrdU incorporation assay; type: functional, cell-based; conditions: Keratinocyte
Jurkat [16] = assay: Inhibition of anti-TCR/antiCD28-stimulated IL2 production in human Jurkat cells […] after 12 hrs by ELISA; type: functional, cell-based; summary of the method: as §5
MDA-MB-231 [17] = assay: Antiproliferative activity against non-stimulated human MDA-MB-231 cells after 72 hrs by BrdU incorporation assay; type: functional, cell-based; conditions: MDA-MB-231, 72 h
PBMC [18] = assay: Inhibition of PMA/anti-CD28-stimulated IL2 production in human PBMC cells up to 5 uM after 12 hrs by ELISA; type: functional, cell-based; summary of the method: as §5
PBMC [19] = assay: Antiproliferative activity against LPS-stimulated human PBMC after 72 hrs by BrdU incorporation assay; type: functional, cell-based
Summary of the method: (§7)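 PBMC isolated from healthy donor blood on Ficoll. CD3+ T cells purified with anti-CD3 (autoMACS), identity confirmed as CD3+ by flow cytometry; CD3-depleted PBMC also kept. Stimulation: ConA (10 µg/mL), ODN2006 (0.5 µg/mL) or LPS (50 µg/mL); depleted PBMC got ODN2006 or LPS. Cultured 72 h with inhibitor. Read-out was BrdU uptake, normalized to maximal proliferation without inhibitor.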

Splenocyte [20] = assay: Inhibition of irradiated BALB/c mouse splenocyte-stimulated IL2 secretion in 2C mouse splenocyte after 72 hrs by mixed lymphocyte reaction; type: functional, cell-based; summary of the method: as §6
PBMC [21] = assay: Antiproliferative activity against CD3+ expressing human PBMC after 72 hrs by BrdU incorporation assay; type: functional, cell-based; summary of the method: as §7
PBMC [22] = assay: Antiproliferative activity against ODN2006-stimulated human PBMC after 72 hrs by BrdU incorporation assay; type: functional, cell-based; summary of the method: as §7
PBMC [23] = assay: Inhibition of anti-TCR-stimulated IL2 production in human PBMC cells […] after 12 hrs by ELISA; type: functional, cell-based; summary of the method: as §5
PBMC [24] = assay: Antiproliferative activity against CD3 deficient human PBMC after 72 hrs by BrdU incorporation assay; type: functional, cell-based; summary of the method: as §7
Jurkat [25] = assay: Antiproliferative activity against non-stimulated human Jurkat cells after 72 hrs by BrdU incorporation assay; type: functional, cell-based; summary of the method: as §1
Jurkat [26] = assay: Inhibition of PMA/anti-CD28-stimulated IL2 production in human Jurkat cells […] after 12 hrs by ELISA; type: functional, cell-based; summary of the method: as §5
NIH3T3 [27] = assay: Antiproliferative activity against PDGF-stimulated mouse NIH/3T3 cells after 72 hrs by BrdU incorporation assay; type: functional, cell-based; conditions: NIH3T3, 72 h; summary of the method: as §3
HEK293 [28] = assay: Antiproliferative activity against FCS-stimulated human HEK293 cells after 72 hrs by BrdU incorporation assay; type: functional, cell-based; conditions: HEK293, 72 h; summary of the method: as §3
PBMC [29] = assay: Antiproliferative activity against non-stimulated human PBMC after 72 hrs by BrdU incorporation assay; type: cell-based
PC-3 [30] = assay: Antiproliferative activity against stimulated human PC3 after 72 hrs by BrdU incorporation assay; type: functional, cell-based; conditions: PC-3, 72 h
HEK293 [31] = assay: Antiproliferative activity against non-stimulated human HEK293 cells after 72 hrs by BrdU incorporation assay; type: functional, cell-based; conditions: HEK293, 72 h
MDA-MB-231 [32] = assay: Antiproliferative activity against stimulated human MDA-MB-231 cells after 72 hrs by BrdU incorporation assay; type: functional, cell-based; conditions: MDA-MB-231, 72 h; summary of the method: as §3

COc1cc(-c2nc(NCc3ccc(F)c(F)c3)c3ccccc3n2)cc(OC)c1OC
IC50 (Jurkat [1]): 730 nM | IC50 (PBMC [2]): 200 nM

COc1cc(-c2nc(Nc3ccc4cn[nH]c4c3)c3ccccc3n2)cc(OC)c1OC
IC50 (Jurkat [1]): 600 nM | IC50 (PBMC [2]): 450 nM

COc1cc(-c2nc(Nc3ccc(Cl)cc3)c3ccccc3n2)cc(OC)c1OC
IC50 (Jurkat [1]): 530 nM | IC50 (PBMC [2]): 300 nM

COc1cc(-c2nc(Nc3ccc4nc[nH]c4c3)c3ccccc3n2)cc(OC)c1OC
IC50 (Jurkat [1]): 1500 nM | IC50 (PBMC [2]): 430 nM

COc1cc(-c2nc(Nc3ccc4c(c3)OCO4)c3ccccc3n2)cc(OC)c1OC
IC50 (Jurkat [1]): 600 nM | IC50 (PBMC [2]): 380 nM

COc1cc(-c2nc(NCc3ccc(Cl)c(Cl)c3)c3ccccc3n2)cc(OC)c1OC
IC50 (Jurkat [1]): 730 nM | IC50 (PBMC [2]): 300 nM

Oc1cc(-c2nc(Nc3ccc4c(c3)OCO4)c3ccccc3n2)cc(O)c1O
IC50 (Jurkat [1]): 800 nM | IC50 (PBMC [2]): 5500 nM

Oc1cc(-c2nc(NCc3ccccc3)c3ccccc3n2)cc(O)c1O
IC50 (Jurkat [1]): 950 nM | IC50 (PBMC [2]): 7000 nM

CCCCCCCCOc1ccc(Nc2nc(-c3cc(O)c(O)c(O)c3)nc3ccccc23)cc1
IC50 (Jurkat [1]): 4250 nM | IC50 (PBMC [2]): 4530 nM

COc1cc(-c2nc(Nc3ccc(C)cc3)c3ccccc3n2)cc(OC)c1OC
inhibition (Jurkat [3]): Dose-dependent effect | IC50 (A-375 [4]): > 10000 nM | inhibition (Jurkat [5]): Dose-dependent effect | IC50 (PC-3 [6]): 10000 nM | Activity (PBMC [7]): 50% | inhibition (Jurkat [8]): inactive | IC50 (Jurkat [9]): 100 nM | IC50 (NIH3T3 [10]): 3000 nM | inhibition (PBMC [11]): inactive | Activity (PBMC [12]): 9.5% | IC50 (A-375 [13]): 800 nM | inhibition (Splenocyte [14]): inactive | IC50 [15]: > 10000 nM | inhibition (Jurkat [16]): inactive | IC50 (MDA-MB-231 [17]): > 10000 nM | inhibition (PBMC [18]): inactive | IC50 (PBMC [19]): 500 nM | inhibition (Splenocyte [20]): inactive | IC50 (PBMC [21]): 100 nM | IC50 (PBMC [22]): 500 nM | inhibition (PBMC [23]): inactive | IC50 (Jurkat [1]): 29 nM | Activity (PBMC [24]): Active | IC50 (Jurkat [25]): 50 nM | inhibition (Jurkat [26]): inactive | IC50 (NIH3T3 [27]): 7000 nM | IC50 (HEK293 [28]): 10000 nM | IC50 (PBMC [29]): 50 nM | IC50 (PBMC [2]): 70 nM | IC50 (PC-3 [30]): > 10000 nM | IC50 (HEK293 [31]): 10000 nM | IC50 (MDA-MB-231 [32]): > 10000 nM

COc1cc(-c2nc(Nc3ccc(O)cc3)c3ccccc3n2)cc(OC)c1OC
IC50 (Jurkat [1]): 230 nM | IC50 (PBMC [2]): 300 nM

Nc1ccc(CNc2nc(-c3cc(O)c(O)c(O)c3)nc3ccccc23)cc1
IC50 (Jurkat [1]): 670 nM | IC50 (PBMC [2]): 570 nM

COc1ccc(CNc2nc(-c3cc(OC)c(OC)c(OC)c3)nc3ccccc23)cc1
IC50 (Jurkat [1]): 1100 nM | IC50 (PBMC [2]): 500 nM

COc1cc(-c2nc(Nc3ccc(OC(F)(F)F)cc3)c3ccccc3n2)cc(OC)c1OC
IC50 (Jurkat [1]): 180 nM | IC50 (PBMC [2]): 400 nM

Cc1ccc(Nc2nc(-c3cc(O)c(O)c(O)c3)nc3ccccc23)cc1
inhibition (Splenocyte [20]): Active | IC50 (Jurkat [1]): 850 nM | IC50 (PBMC [2]): 850 nM

Oc1cc(-c2nc(NCc3ccc(F)c(F)c3)c3ccccc3n2)cc(O)c1O
IC50 (Jurkat [1]): 600 nM | IC50 (PBMC [2]): 280 nM

Oc1cc(-c2nc(NCc3ccc(Cl)c(Cl)c3)c3ccccc3n2)cc(O)c1O
IC50 (Jurkat [1]): 3640 nM | IC50 (PBMC [2]): 2600 nM
